Assay results reported in ChEMBL document CHEMBL1914395, “Design, synthesis, and biological evaluation of callophycin A and analogues as potential chemopreventive and anticancer agents” (Bioorg Med Chem, 2011).

How the values were obtained:
Aromatase [1] = target: T1, Aromatase (Homo sapiens, UniProt P11511); experiment: Inhibition of aromatase after 10 mins preincubation by plate reader relative to control
T1 sequence (P11511 whole entry): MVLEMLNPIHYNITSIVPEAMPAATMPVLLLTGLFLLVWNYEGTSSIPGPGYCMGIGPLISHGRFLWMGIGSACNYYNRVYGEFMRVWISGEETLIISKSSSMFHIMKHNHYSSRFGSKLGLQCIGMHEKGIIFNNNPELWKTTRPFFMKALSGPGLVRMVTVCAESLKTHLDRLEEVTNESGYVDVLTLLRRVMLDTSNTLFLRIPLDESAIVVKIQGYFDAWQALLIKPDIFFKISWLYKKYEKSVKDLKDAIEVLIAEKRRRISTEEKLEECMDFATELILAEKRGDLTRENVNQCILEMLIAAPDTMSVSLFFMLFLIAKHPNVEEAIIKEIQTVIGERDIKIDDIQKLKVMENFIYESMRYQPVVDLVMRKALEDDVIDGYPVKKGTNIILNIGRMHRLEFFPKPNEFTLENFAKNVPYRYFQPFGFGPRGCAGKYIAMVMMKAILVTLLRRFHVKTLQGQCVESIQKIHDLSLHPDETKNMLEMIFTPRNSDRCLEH

MCF7 [2] = experiment: Antiproliferative activity against human MCF7 cells assessed as survival at 50 uM after 72 hrs by SRB assay relative to control; type: functional; conditions: MCF7, 72 h, read-out: Survival
Procedure, shortened: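 MCF7 cells (1 × 10^4 per well) were plated onto compound and kept at 37°C, 5% CO2 for 72 h. Cells were fixed in 10% TCA for 30 min and stained with 0.4% SRB in 1% acetic acid for 30 min. Bound dye was dissolved in 10 mM Tris (pH 10.0) and read at 515 nm. Survival is given as % of DMSO-treated controls, screened at 50 μM.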

[3] = target: T2, Nitric oxide synthase, inducible (Mus musculus) (UniProt P29477); experiment: Inhibition of iNOS-mediated nitric oxide production in LPS-stimulated mouse RAW 264.7 cells assessed as cell survival at 50 uM pretreated 15 mins before LPS challenge measured after 20 hrs relative to control; type: cell-based
T2 sequence (whole entry): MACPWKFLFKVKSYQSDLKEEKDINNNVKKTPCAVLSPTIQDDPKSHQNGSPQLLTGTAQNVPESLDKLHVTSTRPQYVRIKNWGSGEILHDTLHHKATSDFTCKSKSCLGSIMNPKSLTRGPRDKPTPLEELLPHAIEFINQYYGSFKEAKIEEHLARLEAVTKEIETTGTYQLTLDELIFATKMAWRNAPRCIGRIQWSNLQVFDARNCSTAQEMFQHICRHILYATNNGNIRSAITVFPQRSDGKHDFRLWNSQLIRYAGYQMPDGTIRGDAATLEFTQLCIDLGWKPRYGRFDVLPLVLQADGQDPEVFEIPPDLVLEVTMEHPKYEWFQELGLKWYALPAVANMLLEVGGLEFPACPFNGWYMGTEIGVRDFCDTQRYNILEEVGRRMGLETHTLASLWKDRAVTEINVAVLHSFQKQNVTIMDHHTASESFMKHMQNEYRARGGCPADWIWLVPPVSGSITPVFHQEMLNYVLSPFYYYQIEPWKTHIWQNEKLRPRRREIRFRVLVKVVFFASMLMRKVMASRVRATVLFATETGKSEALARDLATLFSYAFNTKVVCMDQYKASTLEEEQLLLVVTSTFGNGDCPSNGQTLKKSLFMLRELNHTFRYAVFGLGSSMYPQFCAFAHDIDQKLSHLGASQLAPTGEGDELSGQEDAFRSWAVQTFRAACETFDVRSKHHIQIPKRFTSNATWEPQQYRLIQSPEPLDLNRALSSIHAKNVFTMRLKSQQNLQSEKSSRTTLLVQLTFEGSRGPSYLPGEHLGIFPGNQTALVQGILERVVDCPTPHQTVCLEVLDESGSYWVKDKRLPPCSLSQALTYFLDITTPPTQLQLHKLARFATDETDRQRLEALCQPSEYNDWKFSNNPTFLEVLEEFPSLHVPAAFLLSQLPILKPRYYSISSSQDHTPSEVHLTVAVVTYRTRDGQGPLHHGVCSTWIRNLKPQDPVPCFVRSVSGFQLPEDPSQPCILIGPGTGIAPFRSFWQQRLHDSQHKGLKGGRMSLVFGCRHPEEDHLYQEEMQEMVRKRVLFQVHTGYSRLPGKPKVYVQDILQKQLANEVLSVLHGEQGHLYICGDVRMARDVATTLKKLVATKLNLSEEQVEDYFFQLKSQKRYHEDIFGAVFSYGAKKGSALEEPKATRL
Procedure, shortened: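 RAW 264.7 cells were incubated at 37°C, 5% CO2 for 24 h. They were then exposed to compound for 15 min before LPS (1 μg/mL) was added for 20 h. Cytotoxicity was measured by SRB staining under the same conditions. Survival is expressed as % relative to vehicle-treated controls at 50 μM.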

Aromatase [4] = target: T1, Aromatase; experiment: Inhibition of aromatase at 50 uM after 10 mins preincubation by plate reader relative to control
Procedure, shortened: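 CYP19 enzyme. Compound pre-incubated 10 min with an NADPH-regenerating system (NADP+, glucose 6-phosphate, G6PDH, MgCl2, albumin) in 50 mM potassium phosphate pH 7.4. Enzyme and 0.4 μM dibenzylfluorescein substrate then added, 30 min at 37 °C. Quenched with 2 N NaOH and incubated a further 2 h at 37 °C. Fluorescence read at ex 485/em 530 nm. Compound tested at 50 μM.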

[5] = target: NAD(P)H dehydrogenase [quinone] 1 (Mus musculus) (UniProt Q64669); experiment: Induction of quinone reductase 1 activity in mouse Hepa-1c1c7 cells at 50 uM by MTT assay relative to untreated control; type: cell-based
Procedure, shortened: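 Hepa 1c1c7 murine hepatoma cells treated with compound at 50 μM. QR1 measured by NADPH-dependent, menadiol-mediated reduction of MTT to formazan. Protein measured by crystal violet staining of identical plates. Specific activity is nmol formazan per mg protein per min. Induction ratio is treated versus DMSO-treated control.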

[6] = target: T3, Nitric oxide synthase, inducible (Mus musculus, UniProt P29477); experiment: Inhibition of iNOS-mediated nitric oxide production in LPS-stimulated mouse RAW 264.7 cells pretreated 15 mins before LPS challenge measured after 20 hrs relative to control; type: cell-based
T3 sequence (P29477 whole entry): T2 sequence (whole entry)
Procedure, shortened: (§1)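 RAW 264.7 cells cultured 24 h at 37°C, then given serially diluted compounds for 15 min before LPS (1 μg/mL) for 20 h. Nitrite in the medium measured with Griess reagent at 540 nm against a sodium nitrite standard curve. Cytotoxicity checked by SRB under the same conditions.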

HEK293 [7] = experiment: Inhibition of TNF-alpha-induced NFkappaB activation in human HEK293 cells assessed as cell survival at 50 uM after 6 hrs by luciferase assay relative to control; type: cell-based
[8] = target: T2, Nitric oxide synthase, inducible (Mus musculus); experiment: Inhibition of iNOS-mediated nitric oxide production in LPS-stimulated mouse RAW 264.7 cells at 50 uM pretreated 15 mins before LPS challenge measured after 20 hrs relative to control; type: cell-based; procedure, shortened: as §1
HEK293 [9] = experiment: Inhibition of TNF-alpha-induced NFkappaB activation in human HEK293 cells at 50 uM after 6 hrs by luciferase assay relative to control; type: cell-based
Procedure, shortened: (§2)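 Cells incubated 6 h with TNFα plus test compound, then luciferase activity measured. Results expressed as percent of TNFα-treated control. Screening concentration 50 μM.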

[10] = target: NAD(P)H dehydrogenase [quinone] 1 (Mus musculus) (UniProt Q64669); experiment: Induction of quinone reductase 1 activity in mouse Hepa-1c1c7 cells assessed as cell survival at 50 uM by MTT assay relative to control; type: cell-based
MCF7 [11] = experiment: Antiproliferative activity against human MCF7 cells after 72 hrs by SRB assay; type: functional, cell-based; conditions: MCF7, 72 h
Procedure, shortened: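 MCF7 cells, 1 × 10^4 per well, plated directly onto compounds and incubated 72 h at 37°C, 5% CO2. Fixed with 10% TCA, stained with 0.4% SRB in 1% acetic acid. Bound dye dissolved in 10 mM Tris pH 10.0, absorbance read at 515 nm. Survival expressed relative to DMSO-treated controls.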

[12] = target: NAD(P)H dehydrogenase [quinone] 1 (Mus musculus) (UniProt Q64669); experiment: Induction of quinone reductase 1 in mouse Hepa 1c1c7 cells assessed as concentration of compound required to double enzyme activity by MTT assay; type: cell-based
Procedure, shortened: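 Dose-response in Hepa 1c1c7 cells, run for substances with induction ratio >2 at 50 μM. QR1 activity measured as menadiol-mediated, NADPH-dependent MTT reduction to formazan, normalised to crystal violet protein content. CD is the concentration that doubles specific activity relative to DMSO control.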

[13] = Inhibition of TNF-alpha-induced NFkappaB activation in human HEK293 cells after 6 hrs by luciferase assay; type: cell-based; conditions: HEK293, 6 h; procedure, shortened: as §2

NAD(P)H dehydrogenase [quinone] 1 (Mus musculus), sequence (Q64669 whole entry): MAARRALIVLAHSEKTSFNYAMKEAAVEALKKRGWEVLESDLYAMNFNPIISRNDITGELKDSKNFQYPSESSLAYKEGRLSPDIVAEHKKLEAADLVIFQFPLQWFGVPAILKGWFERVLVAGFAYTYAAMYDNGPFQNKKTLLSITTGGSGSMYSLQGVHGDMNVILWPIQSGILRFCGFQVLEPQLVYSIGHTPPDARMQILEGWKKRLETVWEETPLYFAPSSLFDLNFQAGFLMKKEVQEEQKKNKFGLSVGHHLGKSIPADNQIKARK

SMILES	IC50 (Aromatase [1])	viability at 50 µM (MCF7 [2])	Survival [3]	inhibition at 50 µM (Aromatase [4])	Ratio [5]	IC50 [6]	Survival (HEK293 [7])	inhibition [8]	inhibition (HEK293 [9])	Survival [10]	IC50 (MCF7 [11])	CD [12]	IC50 [13]
COC(=O)[C@@H]1Cc2c([nH]c3ccccc23)CN1Cc1ccc(O)cc1	57.4 µM	94.7%	75.5%	46.1%	1.3	38.8 µM	96%	62.1%	47.8%	91.7%	–	–	–
COC(=O)[C@H]1Cc2c([nH]c3ccccc23)CN1S(=O)(=O)c1ccc(Br)cc1	–	30.6%	89.7%	35.5%	2.1	–	154%	3.8%	43.7%	83.7%	42.1 µM	29.7 µM	–
COC(=O)[C@H]1Cc2c([nH]c3ccccc23)CN1C(=O)NCCc1ccccc1	–	4.3%	66.1%	24.6%	1.5	11 µM	108%	66.2%	81.7%	51.7%	27.7 µM	–	13.3 µM
COC(=O)[C@@H]1Cc2c([nH]c3ccccc23)CN1C(=O)NC12CC3CC(CC(C3)C1)C2	–	37.6%	66.7%	30.3%	0.9	13.4 µM	139%	64.1%	60.7%	78.1%	36.9 µM	–	10.2 µM
COC(=O)[C@@H]1Cc2c([nH]c3ccccc23)CN1C(=O)NC(C)C	47.3 µM	71%	94.3%	54%	2.9	–	117%	37.8%	69%	61.2%	–	6.4 µM	26.5 µM
COC(=O)[C@@H]1Cc2c([nH]c3ccccc23)CN1CC1CC1	58.6 µM	85.6%	99.8%	47.7%	2.2	–	152%	23.5%	54.1%	68.6%	–	34 µM	–
CCCCCNC(=O)N1Cc2[nH]c3ccccc3c2C[C@H]1C(=O)OC	–	40.3%	94.9%	-0.04%	4.9	–	110%	8.7%	35.5%	7.8%	38.4 µM	3.8 µM	–
C=CCOC(=O)N1Cc2[nH]c3ccccc3c2C[C@H]1C(=O)OC	44.8 µM	70.4%	94.2%	54.6%	1.9	–	191%	8.5%	33.3%	83.4%	–	–	–
O=C(O)[C@@H]1Cc2c([nH]c3ccccc23)CN1Cc1ccc(O)cc1	10.5 µM	85.2%	90.3%	57.9%	1.7	–	102%	16%	55%	88.3%	–	–	–
COC(=O)[C@H]1Cc2c([nH]c3ccccc23)CN1C(=O)NC1CCCCC1	–	5.3%	83.8%	24.4%	1	41.6 µM	101%	55%	20.9%	71.8%	18.4 µM	–	–
COC(=O)[C@@H]1Cc2c([nH]c3ccccc23)CN1S(=O)(=O)c1ccc(C)cc1	63.2 µM	19%	116%	41.7%	1.3	22.6 µM	171%	73.8%	6%	61%	37 µM	–	–
COC(=O)[C@@H]1Cc2c([nH]c3ccccc23)CN1C(=O)NCCc1ccccc1	–	1.3%	68.9%	31.8%	0.5	–	94.6%	48.2%	87.7%	59.6%	25.4 µM	–	16.9 µM
COC(=O)[C@H]1Cc2c([nH]c3ccccc23)CN1S(C)(=O)=O	68.1 µM	90.9%	79.9%	40.2%	1.6	–	158%	12.9%	42.2%	86.3%	–	–	–
COC(=O)[C@H]1Cc2c([nH]c3ccccc23)CN1C(=O)NC12CC3CC(CC(C3)C1)C2	–	9.9%	63.2%	39.9%	0.4	11.7 µM	110%	64.7%	36.5%	30.6%	14.7 µM	–	–
